Here are results for 28 compounds from ChEMBL document CHEMBL1147705, “Imidazolylpyrimidine based CXCR2 chemokine receptor antagonists” (Bioorg Med Chem Lett, 2006).

Series [1] deals with T1, C-X-C chemokine receptor type 2 (Homo sapiens, UniProt P25025).
T1 sequence (P25025 whole entry): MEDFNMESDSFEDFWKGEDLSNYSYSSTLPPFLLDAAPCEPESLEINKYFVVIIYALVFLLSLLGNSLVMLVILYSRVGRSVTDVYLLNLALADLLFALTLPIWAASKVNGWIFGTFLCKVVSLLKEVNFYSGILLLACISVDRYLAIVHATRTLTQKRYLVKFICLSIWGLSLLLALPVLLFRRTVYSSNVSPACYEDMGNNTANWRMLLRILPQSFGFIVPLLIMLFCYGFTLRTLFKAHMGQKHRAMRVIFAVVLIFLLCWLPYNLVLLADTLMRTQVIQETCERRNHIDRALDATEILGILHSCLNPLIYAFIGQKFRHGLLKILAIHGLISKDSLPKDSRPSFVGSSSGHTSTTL
In words: Binding affinity to human CXCR2 receptor transfected in CHO cell. It counts as cell-based.

The nature of series [2]: Stability in rat liver microsome at 10 uM after 30 min. Format: ADME. To be noted: liver microsomes, read-out: Stability. In outline: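 Compound at 10 µM incubated with rat liver microsomal enzyme (300 nM) for 30 min at 37 °C; percent of parent remaining after 30 min quantified by LC. Values are means of at least two experiments, standard deviation <±30%.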
Series [3] can be described thus: Oral bioavailability in rat at […], iv and po. It counts as ADME, organism-based. To be noted: in vivo.
Series [4] in a line: Cmax in dog at 4 umol/kg, po. It counts as ADME, organism-based, Canis lupus familiaris. Also on record: dose 4 umol/kg, route oral. Particulars: in vivo.
The nature of series [5]: Oral bioavailability in dog at 2 umol/kg, iv and 4 umol/kg, po. It counts as ADME, organism-based, Canis lupus familiaris. Particulars: in vivo.
Series [6] is described as follows: Half life in rat at 4 umol/kg, iv and po. It counts as ADME, organism-based. Particulars: in vivo. Put shortly:
(§1)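 Rats (n = 3) dosed 4 µmol/kg by iv and po routes; plasma pharmacokinetic profile followed after each route to derive the parameters.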

Series [7] in a line: Clearance in rat at 4 umol/kg, iv and po. It counts as ADME, organism-based. To be noted: in vivo. Put shortly: as §1
Series [8] in a line: Volume of distribution in rat at 4 umol/kg, iv and po. To be noted: in vivo, read-out: Vdss. Format: ADME, organism-based. Put shortly: as §1
A short description of series [9]: AUC (infinity) in rat at 4 umol/kg, po. Format: ADME, organism-based. The arrangement: dose 4 umol/kg, route oral, time infinity. Particulars: plasma. Put shortly:
as §1

Series [10] in a line: Cmax in rat at 4 umol/kg, po. It counts as ADME, organism-based. Also on record: dose 4 umol/kg, route oral. To be noted: in vivo. In outline: as §1
A short description of series [11]: Half life in dog at 2 umol/kg, iv and 4 umol/kg, po. Particulars: in vivo. It counts as ADME, organism-based, Canis lupus familiaris.
Series [12] in a line: Clearance in dog at 2 umol/kg, iv and 4 umol/kg, po. Format: ADME, organism-based, Canis lupus familiaris. Particulars: in vivo.
Series [13] is described as follows: Volume of distribution in dog at 2 umol/kg, iv and 4 umol/kg, po. Format: ADME, organism-based, Canis lupus familiaris. Particulars: in vivo, read-out: Vdss.
Series [14] in a line: AUC (infinity) in dog at 4 umol/kg, po. Format: ADME, organism-based, Canis lupus familiaris. Also on record: dose 4 umol/kg, route oral, time infinity. To be noted: plasma.

What is called Ki is a measure of affinity in units of concentration, obtained from inhibition or displacement. In general, bioavailability refers to dose-corrected exposure relative to a reference, in per cent. Low readings indicate little systemic uptake, high ones much systemic uptake. Compound `CCOCCCNC(=O)[C@H](CC(C)C)Nc1cc(CC)nc(-n2cnc(-c3ccc(OC(F)(F)F)cc3)c2)n1` gave a Ki in [1] of 57 nM. In series [2], the remaining at 0.5 h, 10 µM was 77%. For the same compound, the bioavailability in [3] was 18%.

In the case of `CCCCc1cc(N[C@@H](CC(C)C)C(=O)NCCCOCC)nc(-n2cnc(-c3ccc(OC(F)(F)F)cc3)c2)n1`, in series [1], the Ki was 17 nM. Moreover, the remaining at 0.5 h, 10 µM in series [2] was 66%. The bioavailability in [3] turned out to be 7%.

As for `CCCCc1cc(N[C@@H](CC(C)C)C(=O)NCCCOCC)nc(-n2cnc(-c3ccccc3)c2)n1`, the affinity in series [1], expressed as Ki, was 100 nM. In addition, the remaining at 0.5 h, 10 µM in series [2] worked out at 2%.

In series [1], `CCCCc1cc(N[C@@H](CC(C)C)C(=O)NCCCOCC)nc(-n2cnc(-c3ccc(C(F)(F)F)cc3)c2)n1` came in with a Ki of 14 nM. Moreover, in series [2], the remaining at 0.5 h, 10 µM stood at 80%.

Compound `CCCCc1cc(N[C@@H](CC(C)C)C(=O)NCCCOCC)nc(-n2ccnc2C)n1` showed an inhibitory constant (Ki) in [1] above 10000 nM. Besides, the remaining at 0.5 h, 10 µM in series [2] was determined as 27%.

In turn, `CCCCc1cc(N[C@@H](CC(C)C)C(=O)NCCCOCC)nc(-n2cnc(C)c2)n1` showed a Ki in [1] of 90 nM. Besides, the remaining at 0.5 h, 10 µM in series [2] came to 25%.

Compound `CCCCc1cc(N[C@@H](CC(C)C)C(=O)NCCCOCC)nc(-n2cnc(-c3ccc([N+](=O)[O-])cc3)c2)n1` yielded a Ki in series [1] of 160 nM. Also, the remaining at 0.5 h, 10 µM in series [2] was 48%.

Consider `CCCCc1cc(N[C@@H](CC(C)C)C(=O)NCCCOCC)nc(-n2cnc(-c3ccc(C#N)cc3)c2)n1`, for which, in series [1], the inhibition constant (Ki) amounted to 43 nM. Further, the remaining at 0.5 h, 10 µM in series [2] was 50%.

In the case of `CCCCc1cc(N[C@@H](CC(C)C)C(=O)NCCCOCC)nc(-n2cnc(-c3ccc(N)cc3)c2)n1`, the Ki in [1] is 600 nM.

The compound `CCCCc1cc(N[C@@H](CC(C)C)C(=O)NCCCOCC)nc(-n2cncn2)n1` returned a Ki in series [1] above 10000 nM. In series [2], the remaining at 0.5 h, 10 µM came out at 30%.

For the compound `CCCCc1cc(N[C@@H](CC(C)C)C(=O)NCCCOCC)nc(-n2cnc(-c3ccc(Cl)cc3)c2)n1`, affinity in series [1] was put at a Ki of 27 nM. Besides, in [2], the remaining at 0.5 h, 10 µM worked out at 54%.

Turning to `CCCCc1cc(N[C@@H](CC(C)C)C(=O)NCCCOCC)nc(-n2cnc(-c3ccc(F)cc3)c2)n1`, affinity in series [1] was put at a Ki of 37 nM. In series [2], the remaining at 0.5 h, 10 µM is 20%.

As for `CCCCCCCCSc1cc(N[C@@H](CC(C)C)C(=O)NCCCOCC)nc(-n2ccnc2)n1`, the Ki in [1] was determined as 60 nM. Besides, the remaining at 0.5 h, 10 µM in series [2] worked out at 26%.

Compound `CCCCc1cc(N[C@@H](CC(C)C)C(=O)NCCCOCC)nc(-n2cnc(-c3ccc(OC)cc3)c2)n1` displayed an inhibition constant (Ki) in series [1] of 42 nM. The remaining at 0.5 h, 10 µM in [2] came to 30%.

Compound `CCCc1cc(N[C@@H](CC(C)C)C(=O)NCCCOCC)nc(-n2cnc(-c3cccc(OC(F)(F)F)c3)c2)n1` displayed a Ki in [1] of 35 nM. Besides, the remaining at 0.5 h, 10 µM in series [2] was 55%. For the same compound, the bioavailability in [3] was 7%.

With `CCOCCCNC(=O)[C@H](CC(C)C)Nc1ccnc(-n2cnc(-c3ccc(OC(F)(F)F)cc3)c2)n1`, the Ki in series [1] worked out at 200 nM. Besides, the remaining at 0.5 h, 10 µM in series [2] is 5%. The same compound showed a bioavailability in series [3] of 4%.

`CCCCCCCCc1cc(N[C@@H](CC(C)C)C(=O)NCCCOCC)nc(-n2ccnc2)n1` yielded a Ki in [1] of 120 nM. Moreover, in [2], the remaining at 0.5 h, 10 µM worked out at 36%.

`CCCCc1cc(N[C@@H](CC(C)C)C(=O)NCCCOCC)nc(-c2ccncc2)n1`: in series [1], the Ki is above 5000 nM. The remaining at 0.5 h, 10 µM in series [2] stood at 52%.

Regarding `CCOCCCNC(=O)[C@H](CC(C)C)Nc1cc(C(C)(C)C)nc(-n2ccnc2)n1`, in series [1], the inhibitory constant (Ki) is 6000 nM. Moreover, the remaining at 0.5 h, 10 µM in series [2] turned out to be 83%.

Consider `CCCc1cc(N[C@@H](CC(C)C)C(=O)NCCCOCC)nc(-n2cnc(-c3ccccc3OC(F)(F)F)c2)n1`, for which the Ki in [1] amounted to 50 nM. In addition, the remaining at 0.5 h, 10 µM in series [2] turned out to be 13%. The compound further returned a bioavailability in series [3] of 5%.

On to `CCCCCCc1cc(N[C@@H](CC(C)C)C(=O)NCCCOCC)nc(-n2ccnc2)n1`, for which the Ki in [1] was determined as 290 nM. In addition, in [2], the remaining at 0.5 h, 10 µM is 50%.

For the compound `CCOCCCNC(=O)[C@H](CC(C)C)Nc1cc(C)nc(-n2cnc(-c3ccc(OC(F)(F)F)cc3)c2)n1`, in series [1], the Ki was 44 nM. For the same compound, the remaining at 0.5 h, 10 µM in [2] was determined as 67%. The bioavailability in series [3] turned out to be 22%.

In general, Cmax refers to the peak of the concentration-time curve. As a reminder, the half-life is the time needed for the level to fall by half in the phase considered. For orientation: AUC(0-inf) means the area under the concentration-time curve extrapolated to infinity. A higher AUC(0-inf) goes with high exposure. Turning to `CCCc1cc(N[C@@H](CC(C)C)C(=O)NCCCOCC)nc(-n2cnc(-c3ccc(OC(F)(F)F)cc3)c2)n1`, the peak concentration (Cmax) in series [4] was found to be 300 nM; in series [10], 660 nM. The bioavailability in series [5] is 25%; in series [3], 33%. Further, the inhibition constant Ki in [1] is 25 nM. Moreover, in [2], the remaining at 0.5 h, 10 µM came out at 74%. For the same compound, the values for the half-life in series [6] and in series [11] were 2.7 h and 1.1 h, respectively. Further, the clearance in [7] was 9.83 mL/min/kg; in [12], 12.1 mL/min/kg. Moreover, the results for the Vd in series [8] and in series [13] were 1.99 L/kg and 2.79 L/kg, respectively. Further, the AUC(0-inf) in series [9] is 2.43 µM·h; in series [14], 1.39 µM·h.

With `CCCCc1cc(N[C@@H](CC(C)C)C(=O)NCCCOCC)nc(-n2cnc(-c3ccc(C)cc3)c2)n1`, in series [1], the affinity, expressed as Ki, was 40 nM. Further, the remaining at 0.5 h, 10 µM in series [2] turned out to be 35%.

In [1], `CCCCc1cc(N[C@@H](CC(C)C)C(=O)NCCCOCC)nc(-n2cnc(C(C)(C)C)c2)n1` returned a Ki of 85 nM. Moreover, the remaining at 0.5 h, 10 µM in [2] amounted to 13%.

`CCCCc1cc(N[C@@H](CC(C)C)C(=O)NCCCOCC)nc(-n2ccnc2)n1` displayed a Ki in [1] of 1700 nM. For the same compound, the remaining at 0.5 h, 10 µM in series [2] amounted to 68%.

In series [1], `CCCCc1cc(N[C@@H](CC(C)C)C(=O)NCCCOCC)nc(-n2cnc(-c3ccc(O)cc3)c2)n1` yielded an inhibition constant (Ki) of 32 nM. Further, the remaining at 0.5 h, 10 µM in series [2] was found to be 65%.

In [1], `CCCCc1cc(N[C@@H](CC(C)C)C(=O)NCCCOCC)nc(-c2cccnc2)n1` yielded a Ki of 750 nM. In addition, the remaining at 0.5 h, 10 µM in series [2] was 36%.
